One test deals with Tubulin (Bos taurus, UniProt Q6B856+Q862L2+Q862F3). Nature of the test: Inhibition of bovine brain tubulin polymerization preincubated for 15 mins followed by GTP addition and measured after 20 mins by turbidimetric analysis. Summed up:
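Mixtures (0.25 mL final) held 10 μM (1 mg/mL) bovine brain tubulin, 0.8 M monosodium glutamate pH 6.6, 4% DMSO and compound. Preincubated 15 min at 30 °C without GTP, chilled to 0 °C, then GTP added to 0.1 mM final. Warmed to 30 °C, turbidity followed at 350 nm for 20 min. IC50 = concentration halving polymerization extent at 20 min.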

In test [1] the test system is MCF7. In words: Cytotoxicity against human MCF7 cells assessed as inhibition of cell growth incubated for 96 hrs by SRB assay. As to conditions: MCF7, 96 h. A general note: In SRB staining, fixed cells bind dye roughly in proportion to their protein.
Test [2] relates to MCF7. Nature of the test: Cytotoxicity against human MCF7 cells assessed as inhibition of cell growth incubated for 48 hrs by SRB assay. As to conditions: MCF7, 48 h. Type of test: functional, cell-based.
The subject of another test is MDA-MB-231. Nature of the test: Cytotoxicity against human MDA-MB-231 cells assessed as inhibition of cell growth incubated for 48 hrs by SRB assay. Format: functional, cell-based. Conditions: MDA-MB-231, 48 h. Summed up: (§1)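 Seeded at 12,000 cells/well in triplicate and grown 24 h at 37 °C, 5% CO2 in high-glucose DMEM with 10% FBS and 30 μg/mL gentamicin. Serial dilutions in medium from 10 mg/mL DMSO stocks, 48 h exposure. Fixed with TCA (6% final), SRB-stained, dye solubilized in 10 mM Tris, A530.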

The subject of test [3] is PANC-1. In words: Cytotoxicity against human PANC-1 cells assessed as inhibition of cell growth incubated for 48 hrs by SRB assay. Format: functional, cell-based. Conditions: PANC-1, 48 h. Summed up: as §1
Test [4] has as its system PANC-1. In words: Inhibition of cell migration in human PANC-1 cells at 0.5 to 1 uM incubated for 48 hrs by scratch wound healing assay. Format: functional, cell-based. Conditions: dose 0.5-1 µM. Summed up:
(§2)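 About 1 × 10^5 cells seeded per well of a 6-well plate in DMEM with 10% heat-inactivated FBS and 30 μg/mL gentamicin at 37 °C, 5% CO2. Grown to 70–80% confluency, scratched with a 10 μL pipette tip, medium replaced. Two wells per condition at 0.5 or 1 μM, DMSO ≤0.2% final, with two control wells. Gap imaged by automated microscopy (4X) over 48 h.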

Test [5] has as its system PANC-1. In words: Inhibition of cell migration in human PANC-1 cells at 0.5 uM incubated for 1 to 40 hrs by scratch wound healing assay. Format: functional, cell-based. As to conditions: time 1-40 hrs. Summed up: as §2
The test system of test [6] is PANC-1. In words: Inhibition of cell migration in human PANC-1 cells at 1 uM incubated at 40 hrs by scratch wound healing assay. Format: functional, cell-based. Summed up:
as §2

Each structure is given as a SMILES string. The source made the active and inactive calls. No cut-off for these calls is given here.

Consider 14 molecules from ChEMBL document CHEMBL5325503, “Structure Guided Design, Synthesis, and Biological Evaluation of Oxetane-Containing Indole Analogues” (Bioorg Med Chem, 2023).

The term IC50 denotes the concentration needed to halve the response being measured.

As for `COc1ccc2[nH]c(-c3ccc(C)cc3)c(C3(c4cc(OC)c(OC)c(OC)c4)COC3)c2c1`, the results for the IC50 against Tubulin and in the test with MCF7 [1] were over 20000 nM and over 5000 nM, respectively.
As to `COc1cc(C2(c3c(-c4ccc(C)cc4)[nH]c4cc(Br)ccc34)COC2)cc(OC)c1OC`, the IC50 at Tubulin was over 20000 nM; in the test on MCF7 [1], 1700 nM.
As for `COc1ccc2[nH]c(-c3ccccc3)c(C3(c4cc(OC)c(OC)c(OC)c4)COC3)c2c1`, the IC50 is over 20000 nM against Tubulin and 3200 nM in the test with MCF7 [1].
Consider `COc1ccc(-c2[nH]c3ccccc3c2C2(c3cc(OC)c(OC)c(OC)c3)COC2)cc1`, for which the values for the IC50 on Tubulin and with MCF7 [1] were over 20000 nM and over 5000 nM, respectively.
Turning to `COc1ccc(-c2[nH]c3cc(Cl)ccc3c2C2(c3cc(OC)c(OC)c(OC)c3)COC2)cc1`, the figures for the IC50 on Tubulin and in the test on MCF7 [2] were over 20000 nM and 3700 nM, respectively.
As for `COc1cc(C2(c3c(-c4ccc(C)cc4)[nH]c4cc(Cl)ccc34)COC2)cc(OC)c1OC`, the results for the half-inhibitory concentration (IC50) against Tubulin and in the test on MCF7 [1] were over 20000 nM and 2700 nM, respectively.
For the molecule `COc1cc(C2(c3c(-c4ccccc4)[nH]c4ccccc34)COC2)cc(OC)c1OC`, the IC50 on Tubulin was over 20000 nM; in the test with MCF7 [1], over 5000 nM.
As to `COc1cccc(-c2[nH]c3ccccc3c2C2(c3cc(OC)c(OC)c(OC)c3)COC2)c1`, the results for the IC50 against Tubulin and in the test with MCF7 [1] were over 20000 nM and 4800 nM, respectively.
With `COc1cc(C2(c3c(-c4ccccc4)[nH]c4cc(Cl)ccc34)COC2)cc(OC)c1OC`, the IC50 on Tubulin was over 20000 nM; in the test on MDA-MB-231 it was 2200 nM; in the test on PANC-1 [3], 1100 nM; with MCF7 [1], 840 nM.
As to `COc1cc(C2(c3c(-c4ccc(C)cc4)[nH]c4ccccc34)COC2)cc(OC)c1OC`, the half-maximal inhibitory concentration (IC50) was over 20000 nM on Tubulin and over 5000 nM in the test on MCF7 [1].
For the molecule `COc1cc(C2(c3c(-c4ccccc4)[nH]c4cc(Br)ccc34)COC2)cc(OC)c1OC`, the IC50 against Tubulin is over 20000 nM; in the test on MDA-MB-231 it was 1900 nM; with PANC-1 [3], 430 nM; with MCF7 [1], 470 nM. Moreover, the inhibition result with PANC-1 [4], with PANC-1 [5] and with PANC-1 [6] was “Active” in each case.
With `COc1cc(C2(c3c(-c4ccccc4)[nH]c4c(OC)cccc34)COC2)cc(OC)c1OC`, the IC50 was over 20000 nM at Tubulin, 3000 nM in the test on MDA-MB-231, 440 nM with PANC-1 [3] and 780 nM in the test on MCF7 [1]. Moreover, the inhibition result in the test on PANC-1 [4], with PANC-1 [5] and in the test with PANC-1 [6] was “Active” in each case.
As for `COc1cc(C2(c3c(-c4ccccc4)[nH]c4ccc(Br)cc34)COC2)cc(OC)c1OC`, the results for the IC50 against Tubulin and in the test on MCF7 [1] were over 20000 nM and 2200 nM, respectively.
On to `COc1ccc2c(C3(c4cc(OC)c(OC)c(OC)c4)COC3)c(-c3ccc(OC)c(O)c3)[nH]c2c1`, for which the IC50 against Tubulin was over 20000 nM; in the test with MCF7 [2], 1600 nM.
